Measured values published in BindingDB's records for doi:10.1021/jm990396t (Glaxo Wellcome Research and Development, 2000).

Target: Kynurenine 3-monooxygenase (Rattus norvegicus, UniProt O88867)
Assay: Inhibition of Kynurenine-3-hydroxylase enzyme isolated from the rat liver
Procedure, shortened: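 Enzyme source: P2 mitochondrial pellet from rat liver, resuspended in 0.32 M sucrose. Activity measured as ³HOH release from 3-[³H]-L-kynurenine at its K_m concentration, 37 °C, under conditions linear with time and enzyme protein. Five inhibitor concentrations tested. IC50 taken as the mean of at least 2 experiments run in duplicate, with variation <20%.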

Sequence of Kynurenine 3-monooxygenase (O88867 whole entry): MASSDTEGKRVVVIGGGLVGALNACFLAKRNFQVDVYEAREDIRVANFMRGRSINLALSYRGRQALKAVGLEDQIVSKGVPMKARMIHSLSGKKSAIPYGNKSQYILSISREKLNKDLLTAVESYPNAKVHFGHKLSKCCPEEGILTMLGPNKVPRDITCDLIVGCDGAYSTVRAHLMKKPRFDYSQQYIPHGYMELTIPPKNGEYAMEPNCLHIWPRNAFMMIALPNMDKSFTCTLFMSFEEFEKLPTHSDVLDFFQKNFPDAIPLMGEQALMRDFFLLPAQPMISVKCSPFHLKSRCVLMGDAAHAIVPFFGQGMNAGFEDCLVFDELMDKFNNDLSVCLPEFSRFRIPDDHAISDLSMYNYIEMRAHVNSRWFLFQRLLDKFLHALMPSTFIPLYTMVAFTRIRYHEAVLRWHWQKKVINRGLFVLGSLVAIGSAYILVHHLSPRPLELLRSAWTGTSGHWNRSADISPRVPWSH

Row | IC50 | Structure (SMILES)
1 | 1.9 µM | COC(=O)C(=O)CC(=O)c1ccc(Cl)c(Cl)c1 [4-(3,4-Dichloro-phenyl)-2-hydroxy-4-oxo-but-2-enoic acid methyl ester]
2 | 1.9 µM | COC(=O)C(=O)CC(=O)c1cccc(Cl)c1 [4-(3-Chloro-phenyl)-2-hydroxy-4-oxo-but-2-enoic acid methyl ester]
3 | 1.9 µM | COC(=O)C(=O)CC(=O)c1ccc(Br)cc1 [4-(4-Bromo-phenyl)-2-hydroxy-4-oxo-but-2-enoic acid methyl ester]
4 | 1.7 µM | O=C(O)C(=O)CC(=O)c1cccc(Br)c1 [(Z)-4-(3-Bromo-phenyl)-2-hydroxy-4-oxo-but-2-enoic acid]
